In ChEMBL document CHEMBL1649147, “Antistaphylococcal activity of dihydrophthalazine antifolates, a family of novel antibacterial drugs” (2009):
Converted amounts (≈) assume the structure as drawn.

Key:
Staphylococcus aureus [1] = assay: Antibacterial activity against methicillin-resistant Staphylococcus aureus by agar dilution method; format: functional
Outline: (§1)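 Agar dilution on Mueller-Hinton agar per CLSI guidelines. S. aureus ATCC 29213 and E. faecalis ATCC 29212 were run with each set, and test MICs were accepted only when the control strains fell within acceptable ranges.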

Staphylococcus aureus [2] = assay: Antibacterial activity against Tmp-susceptible coagulase-negative Staphylococcus aureus by agar dilution method; format: functional
Outline: (§2)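 MICs by agar dilution on Mueller-Hinton agar following CLSI guidelines. S. aureus ATCC 29213 and E. faecalis ATCC 29212 were run as quality controls with each set, and test-strain MICs were kept only if control MICs fell within acceptable ranges.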

[3] = test system: Staphylococcus epidermidis; assay: Antibacterial activity against methicillin-resistant, Linezolid non-susceptible coagulase-negative Staphylococcus epidermidis 345 after 50 passages by agar dilution method; format: functional
Outline: (§3)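 Daily serial passage for up to 50 days at 35°C for 24 h in 1 ml MHB. Each transfer used 10 µl from the tube nearest the MIC (1–2 dilutions below) with the same turbidity as the drug-free control. MICs were measured by agar dilution, with changes given as log2 steps.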

[4] = test system: coagulase-negative staphylococci; assay: Antibacterial activity against methicillin-susceptible coagulase-negative staphylococci by agar dilution method
Staphylococcus aureus [5] = assay: Antibacterial activity against Tmp-resistant Staphylococcus aureus by agar dilution method; format: functional; outline: as §2
Staphylococcus aureus [6] = assay: Antibacterial activity against methicillin-susceptible Staphylococcus aureus by agar dilution method; format: functional; outline: as §1
Staphylococcus aureus [7] = assay: Antibacterial activity against vancomycin-resistant Staphylococcus aureus VRS1 by broth macrodilution method; format: functional
Outline: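 Michigan VRSA strain, one of 12 staphylococci later used in time-kill studies. MIC was determined by broth macrodilution and reported in μg/ml.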

Staphylococcus aureus [8] = assay: Antibacterial activity against Tmp-susceptible Staphylococcus aureus by agar dilution method; format: functional; outline: as §2
Staphylococcus aureus [9] = assay: Antibacterial activity against methicillin-resistant Staphylococcus aureus 145 after 50 passages by agar dilution method; format: functional
Outline: (§4)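 Serial passage under drug. Inoculum was ~1 × 10^6 CFU/ml from overnight MHA growth, in 1 ml MHB at 35°C for 24 h. Drug ranged from 4 log2 steps above to 3 log2 steps below the MIC. […] MIC change is given as log2 steps.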

[10] = test system: Staphylococcus epidermidis; assay: Antibacterial activity against methicillin-resistant, vancomycin-intermediate coagulase-negative Staphylococcus epidermidis 225 after 50 passages by agar dilution method; format: functional
Outline: (§5)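 Daily serial passage for up to 50 days at 35°C for 24 h in 1 ml MHB. […] Each transfer used 10 µl from the tube nearest the MIC (1–2 dilutions below) with the same turbidity as the drug-free control. […] MICs were measured by agar dilution, with changes given as log2 steps.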

Staphylococcus aureus [11] = assay: Antibacterial activity against methicillin-susceptible, vancomycin-intermediate Staphylococcus aureus 505 by broth macrodilution method; format: functional
Staphylococcus aureus [12] = assay: Antibacterial activity against methicillin-resistant Staphylococcus aureus 507 by broth macrodilution method; format: functional
[13] = test system: Staphylococcus epidermidis; assay: Antibacterial activity against methicillin-susceptible coagulase-negative Staphylococcus epidermidis 057 by broth macrodilution method; format: functional
[14] = test system: Staphylococcus epidermidis; assay: Antibacterial activity against methicillin-resistant coagulase-negative Staphylococcus epidermidis 074 by broth macrodilution method; format: functional
Staphylococcus aureus [15] = assay: Antibacterial activity against methicillin-resistant and vancomycin-resistant Staphylococcus aureus VRS1 by agar dilution method; format: functional; outline: as §1
Staphylococcus aureus [16] = assay: Antibacterial activity against methicillin-resistant Staphylococcus aureus ATCC 43300 by broth macrodilution method; format: functional; conditions: ATCC43300
[17] = test system: Staphylococcus epidermidis; assay: Antibacterial activity against methicillin-resistant coagulase-negative Staphylococcus epidermidis 197 after 50 passages by agar dilution method; format: functional; outline: as §3
[18] = test system: Staphylococcus epidermidis; assay: Antibacterial activity against methicillin-resistant coagulase-negative Staphylococcus epidermidis 197 by broth macrodilution method; format: functional
[19] = test system: Staphylococcus epidermidis; assay: Antibacterial activity against methicillin-susceptible coagulase-negative Staphylococcus epidermidis 051 after 50 passages by agar dilution method; format: functional; outline: as §3
[20] = test system: coagulase-negative staphylococci; assay: Antibacterial activity against Tmp-susceptible coagulase-negative staphylococci by agar dilution method
Staphylococcus aureus [21] = assay: Antibacterial activity against methicillin-resistant and vancomycin-resistant Staphylococcus aureus VRS1 after 50 passages by agar dilution method; format: functional; outline: as §5
Staphylococcus aureus [22] = assay: Antibacterial activity against methicillin-resistant Staphylococcus aureus 145 by broth macrodilution method; format: functional
[23] = test system: Staphylococcus epidermidis; assay: Antibacterial activity against methicillin-resistant coagulase-negative Staphylococcus epidermidis 345 by broth macrodilution method; format: functional
[24] = test system: Staphylococcus epidermidis; assay: Antibacterial activity against methicillin-resistant, vancomycin-intermediate coagulase-negative Staphylococcus epidermidis 225 by agar dilution method; format: functional; outline: as §1
[25] = test system: coagulase-negative staphylococci; assay: Antibacterial activity against Tmp-resistant coagulase-negative staphylococci by agar dilution method
Staphylococcus aureus [26] = assay: Antibacterial activity against methicillin-susceptible Staphylococcus aureus ATCC 29213 after 50 passages by agar dilution method; format: functional; conditions: ATCC29213; outline: as §5
[27] = test system: Staphylococcus epidermidis; assay: Antibacterial activity against methicillin-susceptible coagulase-negative Staphylococcus epidermidis 051 by broth macrodilution method; format: functional
Staphylococcus aureus [28] = assay: Antibacterial activity against methicillin-resistant Staphylococcus aureus ATCC 43300 after 50 passages by agar dilution method; format: functional; conditions: ATCC43300; outline: as §4
Staphylococcus aureus [29] = assay: Antibacterial activity against methicillin-susceptible Staphylococcus aureus ATCC 29213 by broth macrodilution method; format: functional; conditions: ATCC29213
[30] = test system: Staphylococcus epidermidis; assay: Antibacterial activity against methicillin-susceptible coagulase-negative Staphylococcus epidermidis 057 after 50 passages by agar dilution method; format: functional; outline: as §3
[31] = test system: coagulase-negative staphylococci; assay: Antibacterial activity against methicillin-resistant coagulase-negative staphylococci by agar dilution method
Staphylococcus aureus [32] = assay: Antibacterial activity against methicillin-susceptible Staphylococcus aureus 505 by broth macrodilution method; format: functional
[33] = test system: Staphylococcus epidermidis; assay: Antibacterial activity against methicillin-resistant, Linezolid non-susceptible coagulase-negative Staphylococcus epidermidis 345 by agar dilution method; format: functional
Staphylococcus aureus [34] = assay: Antibacterial activity against methicillin-susceptible, vancomycin-intermediate Staphylococcus aureus 505 after 50 passages by agar dilution method; format: functional; outline: as §5
[35] = test system: Staphylococcus epidermidis; assay: Antibacterial activity against methicillin-resistant coagulase-negative Staphylococcus epidermidis 225 by broth macrodilution method; format: functional

SMILES: CN(C)c1ccc(O)c2c1C[C@H]1C[C@H]3[C@H](N(C)C)C(O)=C(C(N)=O)C(=O)[C@@]3(O)C(O)=C1C2=O [MINOCYCLINE]
- MIC50 (Staphylococcus aureus [1]): 0.125 µg/mL (≈ 0.273 µM)
- MIC90 (Staphylococcus aureus [1]): 2 µg/mL (≈ 4.37 µM)
- MIC (Staphylococcus aureus [2]): 0.06 µg/mL (≈ 0.131 µM)
- MIC [3]: 1 µg/mL (≈ 2.19 µM)
- MIC [4]: 0.125 µg/mL (≈ 0.273 µM)
- MIC90 [4]: 0.5 µg/mL (≈ 1.09 µM)
- MIC50 (Staphylococcus aureus [5]): 0.25 µg/mL (≈ 0.546 µM)
- MIC90 (Staphylococcus aureus [5]): 8 µg/mL (≈ 17.5 µM)
- MIC50 (Staphylococcus aureus [6]): 0.125 µg/mL (≈ 0.273 µM)
- MIC90 (Staphylococcus aureus [6]): 0.25 µg/mL (≈ 0.546 µM)
- MIC (Staphylococcus aureus [7]): 1 µg/mL (≈ 2.19 µM)
- MIC50 (Staphylococcus aureus [8]): 0.125 µg/mL (≈ 0.273 µM)
- MIC90 (Staphylococcus aureus [8]): 0.25 µg/mL (≈ 0.546 µM)
- MIC (Staphylococcus aureus [9]): 8 µg/mL (≈ 17.5 µM)
- MIC [10]: 1 µg/mL (≈ 2.19 µM)
- MIC (Staphylococcus aureus [11]): 0.125 µg/mL (≈ 0.273 µM)
- MIC (Staphylococcus aureus [12]): 2 µg/mL (≈ 4.37 µM)
- MIC [13]: 0.5 µg/mL (≈ 1.09 µM)
- MIC [14]: 0.25 µg/mL (≈ 0.546 µM)
- MIC (Staphylococcus aureus [15]): 0.5 µg/mL (≈ 1.09 µM)
- MIC (Staphylococcus aureus [16]): 0.125 µg/mL (≈ 0.273 µM)
- MIC [17]: 2 µg/mL (≈ 4.37 µM)
- MIC [18]: 0.125 µg/mL (≈ 0.273 µM)
- MIC [19]: 4 µg/mL (≈ 8.74 µM)
- MIC50 [20]: 0.125 µg/mL (≈ 0.273 µM)
- MIC90 [20]: 1 µg/mL (≈ 2.19 µM)
- MIC (Staphylococcus aureus [21]): 2 µg/mL (≈ 4.37 µM)
- MIC (Staphylococcus aureus [22]): 4 µg/mL (≈ 8.74 µM)
- MIC [23]: 0.25 µg/mL (≈ 0.546 µM)
- MIC [24]: 0.125 µg/mL (≈ 0.273 µM)
- MIC50 [25]: 0.5 µg/mL (≈ 1.09 µM)
- MIC90 [25]: 0.5 µg/mL (≈ 1.09 µM)
- MIC (Staphylococcus aureus [26]): 2 µg/mL (≈ 4.37 µM)
- MIC [27]: 0.125 µg/mL (≈ 0.273 µM)
- MIC (Staphylococcus aureus [28]): 1 µg/mL (≈ 2.19 µM)
- MIC (Staphylococcus aureus [29]): 0.125 µg/mL (≈ 0.273 µM)
- MIC [30]: 2 µg/mL (≈ 4.37 µM)
- MIC50 [31]: 0.25 µg/mL (≈ 0.546 µM)
- MIC90 [31]: 1 µg/mL (≈ 2.19 µM)
- MIC (Staphylococcus aureus [32]): 0.125 µg/mL (≈ 0.273 µM)
- MIC [33]: 0.5 µg/mL (≈ 1.09 µM)
- MIC (Staphylococcus aureus [34]): 1 µg/mL (≈ 2.19 µM)
- MIC [35]: 0.125 µg/mL (≈ 0.273 µM)

SMILES: CN[C@H](CC(C)C)C(=O)N[C@H]1C(=O)N[C@@H](CC(N)=O)C(=O)N[C@H]2C(=O)N[C@H]3C(=O)N[C@H](C(=O)N[C@H](C(=O)O)c4cc(O)cc(O)c4-c4cc3ccc4O)[C@H](O)c3ccc(c(Cl)c3)Oc3cc2cc(c3O[C@@H]2O[C@H](CO)[C@@H](O)[C@H](O)[C@H]2O[C@H]2C[C@](C)(N)[C@H](O)[C@H](C)O2)Oc2ccc(cc2Cl)[C@H]1O [VANCOMYCIN]
- MIC50 (Staphylococcus aureus [1]): 1 µg/mL (≈ 0.69 µM)
- MIC90 (Staphylococcus aureus [1]): 2 µg/mL (≈ 1.38 µM)
- MIC90 [4]: 2 µg/mL (≈ 1.38 µM)
- MIC50 (Staphylococcus aureus [5]): 1 µg/mL (≈ 0.69 µM)
- MIC90 (Staphylococcus aureus [5]): 4 µg/mL (≈ 2.76 µM)
- MIC50 (Staphylococcus aureus [6]): 1 µg/mL (≈ 0.69 µM)
- MIC90 (Staphylococcus aureus [6]): 2 µg/mL (≈ 1.38 µM)
- MIC (Staphylococcus aureus [7]): > 256 µg/mL
- MIC50 (Staphylococcus aureus [8]): 1 µg/mL (≈ 0.69 µM)
- MIC90 (Staphylococcus aureus [8]): 2 µg/mL (≈ 1.38 µM)
- MIC [10]: 16 µg/mL (≈ 11 µM)
- MIC (Staphylococcus aureus [15]): > 32 µg/mL
- MIC50 [20]: 1 µg/mL (≈ 0.69 µM)
- MIC90 [20]: 2 µg/mL (≈ 1.38 µM)
- MIC [24]: 8 µg/mL (≈ 5.52 µM)
- MIC50 [25]: 2 µg/mL (≈ 1.38 µM)
- MIC90 [25]: 2 µg/mL (≈ 1.38 µM)
- MIC50 [31]: 2 µg/mL (≈ 1.38 µM)
- MIC90 [31]: 2 µg/mL (≈ 1.38 µM)
- MIC (Staphylococcus aureus [34]): 8 µg/mL (≈ 5.52 µM)
- MIC [35]: 8 µg/mL (≈ 5.52 µM)
